assay: Toxicity liver stage against HepG2, at 10uM; type: cell-based; parameters: test concentration 10 uM, cell line HepG2-A16-CD81EGFP; settings: human, HepG2-A16-CD81EGFP cells; read-out: INHIBITION
How it was run: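 Uninfected HepG2-A16-CD81EGFP cells, 3 × 10^3 per well, 1536-well, plated on prespotted compound at 10 μM final, parasite-free screening media added to match infected plates; puromycin 10 μM positive, DMSO 0.5% negative; run in parallel with 48 h PbLuc assay at 37 °C, 5% CO2; viability by CellTiter-Glo luminescence, normalized to controls.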

Point of comparison: `Cc1ccc(CN(C)C(=O)CN2CCCCC2Cn2cncn2)o1` (stereo not given), cytotoxicity at 10 µM 0.508%. Against it:
- CCC(C)[C@H](N)c1nnc(SCC(=O)Nc2ccc(C)cc2C)o1 (stereo not given in full) — lower, -3.32%
- COc1ccc(-c2c[nH]c([C@@H]3COCCN3)n2)cc1 — lower, -4.84%
- N#Cc1ccc(C(=O)N2CCCSCC2CN2CCCC2)cc1 (stereo not given) — higher, 10.1%
- Cn1nc(CNC(=O)c2ccc3c(c2)OCO3)c2c1CCOC2 — lower, -1.82%
- O=C(NC1CC1)C1CCCN(c2cc(-n3cncn3)ncn2)C1 (stereo not given) — higher, 10.1%
- O=C1CCC2(CCCN(C(=O)c3ccco3)CC2)N1 (stereo not given) — higher, 3.17%
- Cc1ccc(CN2C[C@H]3CN(CC4CCN(C)CC4)C(=O)[C@H]3C2)s1 — higher, 2.5%
- O=C1C[C@H]2[C@H](CCN2C(=O)c2cc[nH]n2)N1Cc1cccnc1 — higher, 3.03%
- Cc1cnc(N2CCC3(CC2)CCN(c2cncnc2)C3=O)nc1 — lower, -13%
- CCN1CC2(CC1=O)CN(C(C)=O)CCN(S(=O)(=O)CC)C2 (stereo not given) — lower, -2.02%
- CN(C)S(=O)(=O)N1C[C@H]2CCC[C@@]2(COCC2CCOCC2)C1 — higher, 7.45%
- Cc1nn(CC(=O)Nc2ccon2)c(C)c1Br — higher, 9.62%
- Cc1ccccc1C(=O)NC(C)c1cnn(C)c1 (stereo not given) — higher, 15.7%
- CCn1nc(C)c2nnn(CC(=O)Nc3ccccc3F)c(=O)c21 — higher, 5.37%
- CSc1nnc(C2CCN(C(=O)N3CCOCC3)CC2)n1C(C)C — higher, 3.8%
- CS(=O)(=O)NC1(CCc2ccc(NC(=O)C3CC3)nc2)CCCCC1 — higher, 6.56%
- CC(=O)N1CCC(CCc2ccnc(Nc3ccccn3)c2)CC1 — higher, 5.57%
- CC(C)N1CCCCC1c1cncc(Cl)n1 (stereo not given) — higher, 8.41%
- Cc1ccc(Nc2nccc(C3CCN(C(=O)CO)C3)n2)nc1 (stereo not given) — lower, -2.56%
- CS(=O)(=O)N1CC2(CCN(C3CCCCC3)C2)Cc2ccccc21 (stereo not given) — higher, 3.38%
- O=S1(=O)NCC2(CCCN(Cc3cccnc3)C2)Oc2ncccc21 (stereo not given) — higher, 6.28%
- O=C(c1ccc(Oc2cccnc2)cc1)N1CCN(CCO)CC1 — lower, -41.5%
- CC(NCC1(N(C)C)CCOCC1)c1ccc(SC(F)F)cc1 (stereo not given) — lower, -0.79%
- COc1cc(CNc2nc(C(F)(F)F)no2)cc(OC)c1OC — higher, 1.66%
- CNC(=O)CN(C)C(=O)c1ccc(-c2nc(C)cs2)cc1 — lower, -7.77%
- Cc1cccc(COc2ccc(C(C)NC(=O)CNC(N)=O)cc2)c1 (stereo not given) — lower, -20.9%
- CCCNC(=O)c1cnc2n1CCCC2 — lower, -3.19%
- CNC(=O)COC(=O)c1cccc(-n2ccc(C(F)(F)F)n2)c1 — lower, -39.5%
- CC(=O)N1Cc2ccccc2C[C@H]1C(=O)N(C)Cc1ccccn1 — higher, 6.17%
- CN(Cc1c(F)cccc1Cl)C(=O)c1cnn(CCN2CCCCC2)c1 — lower, -19.1%
- Cc1cc(NC(=O)CCCn2ccnc2C)nc(C(C)C)n1 — lower, -5.73%
- CN(Cc1ccc(Cl)cc1)C(=O)Nc1cnn(CC(N)=O)c1 — lower, -17.6%
- CC(=O)NCC(=O)NC1CCc2nccn2C1 (stereo not given) — lower, -6.99%
- O=C(NCc1ccc(F)cc1)NCC1(N2CCOCC2)CCSC1 (stereo not given) — higher, 1.84%
- CS(=O)(=O)CCNC1CCCN(Cc2noc(C3CC3)n2)C1 (stereo not given) — lower, -1.38%
- Cc1ccc(CNc2ccccc2-n2ccc(C)n2)nc1 — higher, 5.7%
- CC(O)CN1CCN(C(=O)c2cnc(OC(C)C)c(Cl)c2)CC1 (stereo not given) — lower, -19.5%
- NC(=O)NC(=O)CCN1CCC(C(=O)c2cc(F)ccc2F)CC1 — higher, 9.69%
- Cc1ccc(OCC(=O)NC2CC2)nc1 — higher, 4.06%
- CC1COc2ccccc2N1C(=O)c1ccc(=O)n(C)c1 (stereo not given) — lower, -3.42%
- Cn1nc(Br)c2c(NCCCS(N)(=O)=O)ncnc21 — higher, 16.4%
- CS(=O)(=O)CCC(=O)N(CCc1cccc(F)c1)C1CC1 — lower, -5.82%
- COc1cc(CNC2CCN(c3ccccc3)C2)cc(OC)c1OC (stereo not given) — higher, 3.96%
- O=S(=O)(NCc1ccc(S(=O)(=O)N2CCCC2)s1)c1ccc(Cl)c(Cl)c1 — lower, -41.8%
- O=S(=O)(CC1CCOCC1)NCc1ncc(-c2ccccc2)o1 — lower, -12.6%
- CCc1cnc(CNC(=O)N2CCCC(c3ncc[nH]3)C2)s1 (stereo not given) — higher, 8.2%
- COCCN1CCC(CNC(=O)C2(NC(C)=O)CCCCC2)CC1 — higher, 5.46%
- CSCCC(NC(=O)c1ccc2ccccc2n1)C(=O)NC(C)C (stereo not given) — higher, 9.3%
- O=C1CN(c2ccc(CNc3cncc(-n4cccn4)n3)cc2)CCN1 — lower, -13.3%
- CC1CCN(C(CNC(=O)CCn2cccn2)c2cccs2)CC1 (stereo not given) — higher, 13.5%
- NC(=O)c1nc2c(s1)CCN(C(=O)Nc1ccccc1)CC2 — higher, 12.5%
- CN1CCN(Cc2cnc3n2CCN(C(=O)c2ccccn2)C3)CC1 — lower, -88.7%
- Cc1ccc2c(n1)N(CCN(C)C)CCN(C(=O)c1ccsc1)C2 — lower, -57.3%
- O=C(c1ccccn1)N1CCC2(CC1)CN(c1cncnc1)C(=O)CO2 — lower, -67%
- Cc1ccc(CN2CCN(C)c3ncccc3C2)o1 — lower, -79.6%
- COCC(=O)N1C[C@@H]2OCCN(Cc3c(C)noc3C)[C@@H]2C1 — lower, -0.722%
- Cc1ccc2nc(C3CCCN3Cc3csc(C)n3)[nH]c2c1 (stereo not given) — higher, 1.58%
- FC(F)(F)c1ccnc(N2CCCC(N3CCOCC3)C2)c1 (stereo not given) — lower, -24.7%
- CCCN(Cc1ccc(C(=O)NCC2COCCO2)c(=O)[nH]1)C1CC1 (stereo not given) — lower, -15.3%
- CCc1cnc(C)nc1NC(C)C(=O)Nc1cc(F)ccc1C (stereo not given) — lower, -0.682%
- FC(F)(F)c1cccc(OC2CCN(Cc3ccccn3)CC2)c1 — lower, -0.609%
- COc1ccccc1OC1(C(=O)O)CCN(c2ccccn2)CC1 — higher, 4.52%
- CN(Cc1ccccc1-n1cccn1)C[C@@H]1CCCN2CCCC[C@H]12 — lower, -8.2%
- CC(C)c1cc(N2CCC3(CCN(C)C3)C2)ncn1 (stereo not given) — lower, -11.8%
- Cc1nc(CCNC2CCN(Cc3ccccc3)C2)sc1C (stereo not given) — higher, 12.3%
- O=C(NCC1CCN(Cc2cc3ccccc3[nH]2)C1)c1ccsc1 (stereo not given) — higher, 15.6%
- CC(=O)N1CCCn2nc(CNS(=O)(=O)N(C)C(C)C)cc2C1 — higher, 3.54%
- CSCCC1c2nc[nH]c2CCN1Cc1ccccc1C#N (stereo not given) — lower, -1.57%
- CCC[C@H]1CN(c2nccc(OC)n2)C[C@@H]1NC(=O)C1CCOCC1 — lower, -142%
- CCc1nnc(CN(CC)C(=O)CCc2scnc2C)o1 — higher, 7.22%
- COc1cccc([C@@H]2CN(C3CSCCSC3)C[C@H]2C(=O)O)c1 — higher, 2.95%
- Cn1c(-c2ccc(F)cc2)cn2cc(C(=O)N3CC[C@@H](O)C3)nc2c1=O — higher, 11.1%
- CCOCc1nc2c(c(NC(CC)c3ccnn3C)n1)CCNCC2 (stereo not given) — lower, -5.53%
- Cc1nc(C2CCN(C(=O)c3ccc(Cl)s3)CC2)cc(=O)[nH]1 — lower, -0.243%
- Cc1nc(N2CCC3(CCCN(CCO)C3=O)C2)c2sccc2n1 (stereo not given) — lower, -0.456%
- CN(C)CC1(O)CCN(C(=O)c2cnc(CN3CCCC3)s2)C1 (stereo not given) — lower, 0.245%
- CCn1cc(CNC(=O)CCc2nnc(-c3ccc(C)s3)o2)cn1 — lower, -2.83%
- COc1ccc2c(c1OC)Cc1c-2nc(N)c(C#N)c1C1CCOC1 (stereo not given) — higher, 28.6%
- CCCN1CC2(CCN(C)CC2)CC1C(=O)NCCn1nc(C)nc1C (stereo not given) — higher, 2.7%
- Cc1nnc(CCNC(=O)C2CC(=O)N(C(C)(C)C)C2)s1 (stereo not given) — lower, -3.27%
- CN(c1ccc(C(=O)NCCCN2CCCC2)c(Cl)c1)S(C)(=O)=O — lower, -10%
- CN1CCCCC1Cc1nc(Cc2cccc(F)c2)no1 (stereo not given) — lower, -148%
- COc1cc(F)ccc1C(C(=O)O)N(C)CCN1CCCC1 (stereo not given) — lower, -13.4%
- COc1ccc(OC)c(C2CCN(C(=O)C3CCS(=O)(=O)CC3)C2)c1 (stereo not given) — higher, 1.21%
- COc1cccc2c1OCC(C(=O)N(C)CCCc1cnn(C)c1)C2 (stereo not given) — lower, -2.98%
- Cc1ncccc1Oc1nccnc1C1CCN(C(C)C)CC1 — lower, -6.05%
- O=C(c1n[nH]c(=O)c2ccccc12)N1CCCCC1c1ccn[nH]1 (stereo not given) — lower, -0.285%
- Cc1cnn(CC2CCCN2Cc2nnc(-c3ccccc3)o2)c1 (stereo not given) — lower, -9.86%
- Cc1n[nH]c(C2CN(C(=O)CCc3cscn3)CCO2)n1 (stereo not given) — lower, -4.34%
- Cc1nc(C)n(CC2CCCN2Cc2cc(-c3cccs3)on2)n1 (stereo not given) — lower, -0.367%
- CCOc1ncccc1CNC(=O)N1CCCC1c1ccsc1 (stereo not given) — lower, -7.69%
- Cc1ccc(CN2CCC(NC(=O)c3scnc3C)CC2)cc1 — lower, -4.1%
- CC(C)c1ncc2c(n1)CN(CCCc1nc3ccccc3o1)CC2 — lower, -13.2%
- c1ccc(OCCN2CCCCC2Cn2cncn2)cc1 (stereo not given) — lower, -15.7%
- c1csc(-c2nc(CN3CCOC(Cn4cncn4)C3)cs2)c1 (stereo not given) — lower, -3.91%
- Cc1csc(N2CCN(CC(=O)Nc3nncs3)CC2C)n1 (stereo not given) — lower, -7.44%
- CN(CCO)CC1COCCN1C(=O)C1CCCCC1 (stereo not given) — lower, -4.52%
- CN(C)C(=O)CN1CCCC2(CCN(c3ccsc3)C2=O)C1 (stereo not given) — higher, 9.88%
- Cc1noc(C)c1CN1C[C@@H]2CN(C(=O)c3cnccn3)C[C@@H]2C1 — lower, -1.86%
- Cc1cccc(CN2C(=O)CC[C@@H]3[C@H]2CCN3Cc2nccn2C)n1 — lower, -81.9%
- Cc1noc(C)c1CN1CCC2(CC1)CCN(C(=O)c1cscn1)C2 — higher, 1.21%
- CNC(=O)COC1COC2(CCN(Cc3cccnc3OC)CC2)C1 (stereo not given) — higher, 7.61%
- CCS(=O)(=O)N1CCC2(CC1)CC1(CCN(CCOC)CC1)C(=O)N2C — lower, 0.503%
- COc1cccc(N2CC3(CCN(Cc4nccn4C)C3)CC2=O)c1 (stereo not given) — lower, -83%
- Cc1cnc(C(=O)N2CC[C@H]3[C@@H]2CCC(=O)N3c2cccnc2)cn1 — lower, -81.9%
- Cc1nc(CN2CC[C@H]3[C@H]2CCN3c2nncs2)cs1 — higher, 5.2%
- O=C1CO[C@@H]2CN(Cc3ccncc3)C[C@H]2N1Cc1ccncc1 — lower, -85%
- CS(=O)(=O)N1C[C@H]2CC[C@@H](C1)N(C(=O)CCc1n[nH]c3c1CCCC3)C2 — higher, 11%
- COC1C[C@@H]2CN(C(=O)c3cccc4c3OCCO4)C[C@@H]2C1 (stereo not given in full) — higher, 7.77%

From ChEMBL document CHEMBL4513216, “Probing the Open Global Health Chemical Diversity Library for Multistage-Active Starting Points for Next-Generation Antimalarials” (ACS Infect Dis, 2020)
